Data taken from ChEMBL document CHEMBL4342515, “Boron Accumulation in Brain Tumor Cells through Boc-Protected Tryptophan as a Carrier for Boron Neutron Capture Therapy” (ACS Med Chem Lett, 2020).
The source made the active and inactive calls. No cut-off for these calls is given here.

Experiments:
[1] = Drug uptake in human U87MG cells at 50 uM measured upto 4 hrs by ICP-MS analysis; assay type: ADME, cell-based; settings: u-87mg atcc
Method in brief: (§1)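 Cellular boron accumulation was measured by ICP-MS as boron concentration (ppm) at time points over the incubation, up to 4 h. Mouse 3T3 cells served as the normal reference for the tumor/normal (T/N) ratio.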

U-87 MG [2] = assay: Cytotoxicity against human U87MG cells assessed as cell viability at 50 uM incubated for 1 hr followed by neutron irradiation for 3 mins by WST-1 assay; assay type: functional, cell-based; settings: U-87MG ATCC
U-87 MG [3] = assay: Cytotoxicity against human U87MG cells assessed as cell viability at 100 uM incubated for 24 hrs by WST-1 assay (reference value: 97 %); assay type: functional, U-87MG ATCC; settings: read-out: Activity
[4] = Drug uptake in human LN229 cells at 50 uM measured upto 4 hrs by ICP-MS analysis; assay type: ADME, cell-based; settings: ln-229, 4 h; method in brief: as §1
[5] = Cytotoxicity against mouse 3T3 cells assessed as cell viability incubated for 24 hrs by WST-1 assay (reference value: 57 %); assay type: cell-based; settings: NIH3T3 cells, read-out: Activity
[6] = Drug uptake in human U87MG cells at 50 uM incubated for 2 hrs by ICP-MS analysis; assay type: ADME, cell-based; settings: u-87mg atcc
LN-229 [7] = assay: Cytotoxicity against human LN229 cells assessed as cell viability at 100 uM incubated for 24 hrs by WST-1 assay (reference value: 91 %); assay type: functional; settings: LN-229, 24 h, read-out: Activity
[8] = Aqueous solubility of compound; assay type: physicochemical; settings: buffer
LN-229 [9] = assay: Cytotoxicity against human LN229 cells assessed as cell viability at 50 uM incubated for 1 hr followed by neutron irradiation for 3 mins by WST-1 assay; assay type: functional, cell-based
NIH3T3 = assay: Downregulation of LAT-1 expression in mouse 3T3 cells at 50 uM incubated for 2 hrs by Western blot analysis; assay type: functional, cell-based
Method in brief: (§2)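 Western blot for LAT-1 protein in the three cell lines after 2 h incubation with the derivatives. Primary antibodies: LAT-1 (1:2500) and α-tubulin (1:5000) as loading reference. Qualitative comparison of expression level.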

U-87 MG [10] = assay: Effect on LAT-1 expression in human U87MG cells at 50 uM incubated for 2 hrs by Western blot analysis; assay type: functional, cell-based; settings: U-87MG ATCC; method in brief: as §2
LN-229 [11] = assay: Effect on LAT-1 expression in human LN229 cells at 50 uM incubated for 2 hrs by Western blot analysis; assay type: functional, cell-based; method in brief: as §2
[12] = Ratio of drug uptake in human LN229 cells to drug uptake in mouse 3T3 cells measured at 1 hr; assay type: ADME, cell-based
[13] = Ratio of drug uptake in human LN229 cells to drug uptake in mouse 3T3 cells measured up to 4 hrs; assay type: ADME, cell-based
[14] = Drug uptake in human LN229 cells at 50 uM incubated for 1 hr by ICP-MS analysis; assay type: ADME, cell-based; settings: ln-229, 1 h
[15] = Ratio of drug uptake in human U87MG cells to drug uptake in mouse 3T3 cells measured up to 4 hrs; assay type: ADME, cell-based

COC(=O)C(Cc1cn(C(=O)OC(C)(C)C)c2ccc(B3OC(C)(C)C(C)(C)O3)cc12)N(C(C)=O)C(=O)OC(C)(C)C (configuration not stated)
Drug uptake [1]: Active | Activity (U-87 MG [2]): Active | viability at 100 µM (U-87 MG [3]): 70.2% | Drug uptake [4]: Active | viability at 24 h [5]: 63.6% | Drug uptake [6]: 300 ppm | viability at 100 µM (LN-229 [7]): 70.8% | solubility [8]: Insoluble | Activity (LN-229 [9]): Active

COC(=O)C(Cc1c(B2OC(C)(C)C(C)(C)O2)[nH]c2c(B3OC(C)(C)C(C)(C)O3)cccc12)N=[N+]=[N-] (configuration not stated)
viability at 100 µM (U-87 MG [3]): 61.3% | viability at 24 h [5]: 66.6% | viability at 100 µM (LN-229 [7]): 57.2%

COC(=O)C(Cc1c[nH]c2ccc(B3OC(C)(C)C(C)(C)O3)cc12)NC(C)=O (configuration not stated)
Drug uptake [1]: Not Active | Activity (NIH3T3): Active | viability at 100 µM (U-87 MG [3]): 66.2% | Activity (U-87 MG [10]): inactive | Drug uptake [4]: Not Active | viability at 24 h [5]: 60.2% | Activity (LN-229 [11]): inactive | viability at 100 µM (LN-229 [7]): 69.9%

COC(=O)C(Cc1cn(C(=O)OC(C)(C)C)c2ccc(B3OC(C)(C)C(C)(C)O3)cc12)N(C(=O)OC(C)(C)C)C(=O)OC(C)(C)C (configuration not stated)
Drug uptake [1]: Active | Activity (U-87 MG [2]): Active | Activity (NIH3T3): Active | viability at 100 µM (U-87 MG [3]): 67.4% | Activity (U-87 MG [10]): inactive | Drug uptake [4]: Active | Ratio [12]: > 9.66 | viability at 24 h [5]: 60.2% | Ratio [13]: > 5 | Drug uptake [6]: 300 ppm | Activity (LN-229 [11]): inactive | Drug uptake [14]: 450 ppm | viability at 100 µM (LN-229 [7]): 60.7% | Ratio [15]: > 5 | solubility [8]: Insoluble | Activity (LN-229 [9]): Active

COC(=O)C(Cc1cn(C(=O)OC(C)(C)C)c2cc(B3OC(C)(C)C(C)(C)O3)ccc12)N(C(=O)OC(C)(C)C)C(=O)OC(C)(C)C (configuration not stated)
Drug uptake [1]: 300 ppm | Activity (U-87 MG [2]): Active | Activity (NIH3T3): Active | viability at 100 µM (U-87 MG [3]): 60.1% | Activity (U-87 MG [10]): inactive | Drug uptake [4]: 300 ppm | viability at 24 h [5]: 63.6% | Ratio [13]: > 5 | Activity (LN-229 [11]): inactive | viability at 100 µM (LN-229 [7]): 53.2% | Ratio [15]: > 5 | solubility [8]: Insoluble | Activity (LN-229 [9]): Active

COC(=O)C(N)Cc1c[nH]c2ccc(B3OC(C)(C)C(C)(C)O3)cc12 (configuration not stated)
Drug uptake [1]: Not Active | Activity (NIH3T3): Active | viability at 100 µM (U-87 MG [3]): 65.8% | Activity (U-87 MG [10]): inactive | Drug uptake [4]: Not Active | viability at 24 h [5]: 53% | Activity (LN-229 [11]): inactive | viability at 100 µM (LN-229 [7]): 67.3%

N[C@@H](Cc1ccc(B(O)O)cc1)C(=O)O
Activity (U-87 MG [2]): Active | Activity (NIH3T3): Active | viability at 100 µM (U-87 MG [3]): 67% | Activity (U-87 MG [10]): inactive | Ratio [12]: 2.3 | viability at 24 h [5]: 110% | Activity (LN-229 [11]): inactive | Drug uptake [14]: < 50 ppm | viability at 100 µM (LN-229 [7]): 79.6% | Activity (LN-229 [9]): Active
